1 compound from ChEMBL document CHEMBL1126568, “Nucleosides and nucleotides. 122. 2'-C-cyano-2'-deoxy-1-beta-D-arabinofuranosylcytosine and its derivatives. A new class of nucleoside with a broad antitumor spectrum” (J Med Chem, 1993) can be followed below.

Type in all cases: functional
For assay [1], the system named is Mus musculus. The experiment in a line: Tested for 60-day survivors after administration at 10 mg/kg orally in M5076 mouse reticulum cell sarcoma. As to conditions: route oral. Summed up: (§1)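 Female BD2F1 mice were implanted s.c. with 1 × 10^6 M5076 cells and dosed orally on days 1, 4, 7, 10, 13 and 16. Vehicle was saline or 5% DMA in 0.5% CMC. Groups had six mice (three at 400 mg/kg), with nine untreated controls. The number of mice alive at 60 days was counted.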

The test system of assay [2] is Mus musculus. As to the kind of experiment: Tested for 60-day survivors after administration at 20 mg/kg orally in M5076 mouse reticulum cell sarcoma. To be noted: route oral. In outline:
as §1

The subject of assay [3] is Mus musculus. As to the kind of experiment: Tested for 60-day survivors after administration at 30 mg/kg orally in M5076 mouse reticulum cell sarcoma. To be noted: route oral. Summed up:
as §1

Assay [4] deals with Mus musculus. The experiment in a line: Tested for 60-day survivors after administration at 40 mg/kg orally in M5076 mouse reticulum cell sarcoma. To be noted: route oral. In outline: as §1
Assay [5] has as its system Mus musculus. The experiment in a line: Tested for 60-day survivors after administration at 50 mg/kg orally in M5076 mouse reticulum cell sarcoma. To be noted: route oral. In outline: as §1
Assay [6] deals with Mus musculus. The experiment in a line: Percent treated was determined after administration at 20 mg/kg orally. To be noted: route oral. In outline:
(§2)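 In female BD2F1 mice bearing s.c. M5076 sarcoma (1 × 10^6 cells), drug was given orally on days 1, 4, 7, 10, 13 and 16, with six mice per treated group and nine untreated controls. T/C (%) = median survival day of treated mice / median survival day of untreated controls × 100.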

The test system of assay [7] is Mus musculus. The experiment in a line: Percent treated was determined after administration at 30 mg/kg orally. To be noted: route oral. Summed up: as §2
In assay [8] the test system is Mus musculus. As to the kind of experiment: Percent treated was determined after administration at 40 mg/kg orally. As to conditions: route oral. In outline:
as §2

Assay [9] deals with Mus musculus. As to the kind of experiment: Percent treated was determined after administration at 50 mg/kg orally. To be noted: route oral. Summed up:
as §2

For assay [10], the system named is Mus musculus. As to the kind of experiment: Percent treated was determined after administration at 10 mg/kg orally. As to conditions: route oral. Summed up: as §2
In assay [11] the test system is Mus musculus. The experiment in a line: Percent inhibition against M5076 mouse reticulum cell sarcoma after administration at 10 mg/kg orally on day 20. To be noted: M5076, 480 h, route oral. In outline: (§3)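 Female BD2F1 mice (7-8 weeks, 20-25 g) were given 1 × 10^6 viable M5076 cells s.c. in the axillary region. Drug in saline or 5% DMA/0.5% CMC was given orally on days 1, 4, 7, 10, 13 and 16, with six mice per group and untreated controls. Tumor volume = 0.5 × length × width². Inhibition on day 20 = (1 − Vt/Vc) × 100.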

The test system of assay [12] is Mus musculus. As to the kind of experiment: Percent inhibition against M5076 mouse reticulum cell sarcoma after administration at 20 mg/kg orally on day 20. To be noted: M5076, 480 h, route oral. Summed up:
as §3

For assay [13], the system named is Mus musculus. As to the kind of experiment: Percent inhibition against M5076 mouse reticulum cell sarcoma after administration at 30 mg/kg orally on day 20. To be noted: M5076, 480 h, route oral. In outline: as §3
Assay [14] concerns Mus musculus. As to the kind of experiment: Percent inhibition against M5076 mouse reticulum cell sarcoma after administration at 40 mg/kg orally on day 20. To be noted: M5076, 480 h, route oral. Summed up:
as §3

Assay [15] deals with Mus musculus. The experiment in a line: Percent inhibition against M5076 mouse reticulum cell sarcoma after administration at 50 mg/kg orally on day 20. To be noted: M5076, 480 h, route oral. In outline:
as §3

The test system of assay [16] is Mus musculus. As to the kind of experiment: Weight change in M5076 mouse reticulum cell sarcoma after administration at 50 mg/kg orally. As to conditions: route oral. Summed up: (§4)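 Mice were female BD2F1 bearing s.c. M5076 sarcoma (1 × 10^6 cells) and given oral drug on days 1, 4, 7, 10, 13 and 16. Body weight change (g) = average body weight on day 20 minus average on day 1.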

For assay [17], the system named is Mus musculus. The experiment in a line: Weight change in M5076 mouse reticulum cell sarcoma after administration at 10 mg/kg orally. As to conditions: route oral. Summed up: as §4
In assay [18] the test system is Mus musculus. As to the kind of experiment: Weight change in M5076 mouse reticulum cell sarcoma after administration at 30 mg/kg orally. To be noted: route oral. Summed up:
as §4

In assay [19] the test system is Mus musculus. The experiment in a line: Weight change in M5076 mouse reticulum cell sarcoma after administration at 40 mg/kg orally. As to conditions: route oral. Summed up: as §4
Assay [20] deals with Mus musculus. As to the kind of experiment: Weight change in M5076 mouse reticulum cell sarcoma after administration at 20 mg/kg orally. As to conditions: route oral. In outline:
as §4

The T/C is the ratio of treated to control. What is called inhibition in vivo is the share of the control response that was lost under treatment. High values mean a response far below the control, low ones a response near the control. For the compound `O=c1[nH]cc(F)c(=O)[nH]1` [FLUOROURACIL], the Survivors in assay [1], in [2], in [3], in [4] and in assay [5] was 6 in each case. Besides, the T/C in assay [6] amounted to 85%; in assay [7], 86%; in [8], 79%; in assay [9], 79%; in assay [10] it was 94%. The compound further showed an inhibition in vivo at 10 mg/kg in assay [11] of 1%. The same compound yielded an inhibition in vivo at 20 mg/kg in [12] of 6%. The compound also yielded an inhibition in vivo at 30 mg/kg in assay [13] of 9%. Besides, 40 mg/kg produced 17% inhibition in vivo in assay [14]. The same compound gave an inhibition in vivo at 50 mg/kg in assay [15] of 28%. The Weight change amounted to 1.4 g in assay [16]; 2.4 g in assay [17]; 2.4 g in [18]; 2.1 g in assay [19]; 2.2 g in assay [20].
